Results: ChEMBL document CHEMBL1130204, “3 alpha-Hydroxy-3 beta-(phenylethynyl)-5 beta-pregnan-20-ones: synthesis and pharmacological activity of neuroactive steroids with high affinity for GABAA receptors” (J Med Chem, 1997)

Experiments:
[1] = target: GABA-A receptor; anion channel; assay: In vitro inhibition of [35S]TBPS binding to Gamma-aminobutyric acid A (GABA-A) receptor of rat brain cortical membranes in the presence of 5 uM GABA(high affinity); format: cell membranes, Membrane
In short: (§1)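 Rat cortical P2 membranes, washed in 200 mM NaCl/50 mM Na-K phosphate pH 7.4, incubated 90 min at room temperature with 2 nM [35S]TBPS, 5 µM GABA and test drug in DMSO (final 0.5%). Nonspecific binding taken with 2 µM unlabeled TBPS. Filtration, then scintillation counting. Partial vs full and one- vs two-component models chosen by F-test. IC50 and Imax come from individual experiments, given as mean ± SEM of 3–4.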

Mus musculus [2] = assay: Percent of animals (n=8) not exhibiting PTZ-induced ( Pentylentetrazol protection) seizures 10 min following a 10 mg/kg ip dose of steroid.; format: functional; conditions: route intraperitoneal
In short: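 Male NSA mice (15-20 g), n = 8. […] Mice watched 30 min for clonic seizure (forelimb clonus ≥3 s). Read-out is the percent of mice protected.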

Rattus norvegicus [3] = species on record: Rattus norvegicus; assay: The maximum inhibitory potency was calculated by fitting [35S]TBPS inhibition data to a sigmoid function (rat brain cortical P2 membranes) (high affinity); format: functional; in short: as §1
Rattus norvegicus [4] = species on record: Rattus norvegicus; assay: (§2) The maximum inhibitory potency was calculated by fitting [35S]TBPS inhibition data to a sigmoid function (rat brain cortical P2 membranes) (low affinity); format: functional; in short: as §1
[5] = target: T1, GABA-A receptor; alpha-1/beta-2/gamma-2 (Homo sapiens, UniProt P14867+P18507+P47870); assay: Steroid potentiation of 5% GABA responses in Xenopus oocytes expressing human alpha-1-beta-2-gamma-2L subunits of GABA-A receptor; format: functional, cell-based, Oocyte
T1 sequence (P14867 whole entry): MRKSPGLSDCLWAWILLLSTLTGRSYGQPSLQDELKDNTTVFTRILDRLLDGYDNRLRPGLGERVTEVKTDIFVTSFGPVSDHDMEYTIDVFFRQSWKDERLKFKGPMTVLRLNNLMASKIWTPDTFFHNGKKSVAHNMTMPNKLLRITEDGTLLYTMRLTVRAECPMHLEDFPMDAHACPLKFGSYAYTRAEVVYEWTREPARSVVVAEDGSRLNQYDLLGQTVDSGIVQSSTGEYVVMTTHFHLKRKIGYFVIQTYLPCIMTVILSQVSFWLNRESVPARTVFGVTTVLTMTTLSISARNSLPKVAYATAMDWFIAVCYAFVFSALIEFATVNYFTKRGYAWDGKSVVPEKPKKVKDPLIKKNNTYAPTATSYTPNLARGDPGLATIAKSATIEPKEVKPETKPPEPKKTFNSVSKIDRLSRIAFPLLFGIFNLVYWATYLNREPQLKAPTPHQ
T1 sequence (P47870 whole entry): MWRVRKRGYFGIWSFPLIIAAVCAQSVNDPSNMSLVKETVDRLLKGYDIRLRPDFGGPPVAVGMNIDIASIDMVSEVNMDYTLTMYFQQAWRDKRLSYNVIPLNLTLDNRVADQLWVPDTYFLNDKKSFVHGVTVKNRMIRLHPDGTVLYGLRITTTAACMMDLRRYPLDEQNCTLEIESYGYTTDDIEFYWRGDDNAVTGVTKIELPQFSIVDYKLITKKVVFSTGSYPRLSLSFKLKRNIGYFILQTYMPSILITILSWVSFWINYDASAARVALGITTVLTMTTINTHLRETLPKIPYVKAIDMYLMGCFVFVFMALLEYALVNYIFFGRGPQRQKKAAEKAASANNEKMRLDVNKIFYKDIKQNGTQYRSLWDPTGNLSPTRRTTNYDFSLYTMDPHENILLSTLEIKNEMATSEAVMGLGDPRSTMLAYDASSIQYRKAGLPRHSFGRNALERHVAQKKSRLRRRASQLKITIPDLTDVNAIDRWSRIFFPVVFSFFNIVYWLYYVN
T1 sequence (P18507 whole entry): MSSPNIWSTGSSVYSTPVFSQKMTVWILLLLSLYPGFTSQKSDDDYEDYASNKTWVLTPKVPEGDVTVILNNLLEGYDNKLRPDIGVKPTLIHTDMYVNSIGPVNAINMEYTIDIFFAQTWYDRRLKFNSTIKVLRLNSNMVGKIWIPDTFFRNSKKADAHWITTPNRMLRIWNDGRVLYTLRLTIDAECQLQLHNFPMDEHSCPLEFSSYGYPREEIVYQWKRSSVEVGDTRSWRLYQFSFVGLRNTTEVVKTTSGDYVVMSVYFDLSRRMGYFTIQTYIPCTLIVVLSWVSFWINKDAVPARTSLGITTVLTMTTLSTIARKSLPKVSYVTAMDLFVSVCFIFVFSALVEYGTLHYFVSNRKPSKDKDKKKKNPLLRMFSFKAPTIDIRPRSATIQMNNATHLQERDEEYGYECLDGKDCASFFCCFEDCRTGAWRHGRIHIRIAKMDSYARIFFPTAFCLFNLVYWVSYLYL
In short: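 Xenopus oocytes injected with α1, β2, γ2L cRNAs (~1 ng each). Two-electrode voltage clamp at -70 mV in frog Ringer's, pH 7.4. GABA set to give about 5% of the maximal (1 mM GABA) current. Steroid stocks in DMSO diluted into Ringer's, DMSO 0.3%. Modulation is potentiation plus any direct steroid current, fitted to a four-parameter logistic. Mean ± SEM.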

[6] = target: GABA-A receptor; alpha-1/beta-2/gamma-2 (Homo sapiens) (UniProt P14867+P47870+P18507); assay: Efficacy as fractional response (FR) relative to GABA maximum current elicited in the Xenopus oocytes; format: functional, cell-based; conditions: Oocyte
In short: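 Xenopus oocytes expressing α1β2γ2L GABAA receptors (~1 ng each cRNA), two-electrode voltage clamp at -70 mV in frog Ringer's pH 7.4. GABA set to give ~5% of maximal current (1 mM GABA). Steroid co-applied with 0.3% DMSO. Response taken as potentiation plus any direct current, expressed as a fraction of GABA maximum, fit to a four-parameter logistic.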

[7] = Slope value was determined
[8] = target: T2, Gamma-aminobutyric acid receptor subunit gamma-1 (Rattus norvegicus, UniProt P23574); assay: In vitro inhibition of [35S]-TBPS binding to Gamma-aminobutyric acid A receptor in rat brain cortical membranes in the presence of 5 uM GABA (low affinity); format: functional, cell membranes, Membrane; in short: as §1
T2 sequence (P23574 whole entry): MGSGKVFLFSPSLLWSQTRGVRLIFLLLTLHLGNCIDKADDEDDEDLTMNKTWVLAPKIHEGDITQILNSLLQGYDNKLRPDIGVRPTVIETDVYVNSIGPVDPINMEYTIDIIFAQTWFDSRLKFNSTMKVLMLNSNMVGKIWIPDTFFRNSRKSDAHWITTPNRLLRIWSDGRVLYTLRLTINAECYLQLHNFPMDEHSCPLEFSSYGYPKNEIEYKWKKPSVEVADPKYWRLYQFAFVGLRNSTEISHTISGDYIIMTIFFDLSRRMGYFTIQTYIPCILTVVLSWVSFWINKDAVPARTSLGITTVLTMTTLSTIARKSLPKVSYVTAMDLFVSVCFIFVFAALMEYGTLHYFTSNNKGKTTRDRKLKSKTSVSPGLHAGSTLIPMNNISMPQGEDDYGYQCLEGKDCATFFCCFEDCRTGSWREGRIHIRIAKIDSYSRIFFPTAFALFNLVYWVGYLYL

[9] = target: GABA-A receptor; anion channel; assay: In vitro inhibition of [35S]TBPS binding to gamma-aminobutyric-acid A receptor in rat brain cortical membranes in the presence of 5 uM GABA.; format: cell membranes, Membrane
In short: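 Rat cortical P2 membranes, washed in 200 mM NaCl/50 mM Na-K phosphate pH 7.4, incubated 90 min at room temperature with 2 nM [35S]TBPS, 5 µM GABA and test drug in DMSO (final 0.5%). Nonspecific binding taken with 2 µM unlabeled TBPS. Filtration, then scintillation counting. Partial vs full and one- vs two-component models chosen by F-test.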

Mus musculus [10] = assay: Anticonvulsant potency that produces blockade of MES-induced seizures when administered intraperitoneally; format: functional; conditions: ip
In short: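 Male NSA mice given steroid ip in 50% HP-β-CD 30 min before corneal electroshock (50 mA, 60 pulses/s, 0.8 ms pulses, 1 s). End-point is tonic hindlimb extension >90° within 30 s. Quantal dose-response; ED50 reported with 95% CI.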

Mus musculus [11] = assay: Anticonvulsant potency that produces blockade of PTZ-induced seizures when administered intraperitoneally; format: functional; conditions: ip
In short: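 Male NSA mice given steroid ip in 50% HP-β-CD 30 min before PTZ 85 mg/kg sc. Mice watched 30 min for forelimb clonus ≥3 s. Quantal dose-response; ED50 reported with 95% confidence interval.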

Rattus norvegicus [12] = species on record: Rattus norvegicus; assay: (§3) The maximum inhibitory potency was calculated by fitting [35S]TBPS inhibition data to a sigmoid function (rat brain cortical P2 membranes); format: functional
In short: (§4)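 Rat cortical P2 membranes washed in 200 mM NaCl/50 mM Na-K phosphate pH 7.4, incubated 90 min at room temperature with 2 nM [35S]TBPS, 5 µM GABA and test drug in DMSO (final 0.5%). Nonspecific binding defined with 2 µM unlabeled TBPS. Filtration, scintillation counting. Fits to one- or two-component, full or partial inhibition models chosen by F-test; IC50 and Imax as mean ± SEM of individual experiments.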

[13] = Toxic dose that produces increase in hanging-wire failure; format: toxicity; conditions: mouse
In short: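 Male NSA mice, 15–20 g, given steroid ip in 50% HP-β-CD 30 min before testing. Hanging wire of 2 mm diameter, 25 cm above padding. A pass means both hindpaws reach the wire within 5 s. Quantal scoring; TD50 with 95% confidence interval.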

[14] = target: GABA-A receptor; anion channel; assay: (§5) In vitro inhibition of [35S]TBPS binding to Gamma-aminobutyric acid A receptor in rat brain cortical membranes in the presence of 5 uM GABA (low affinity); format: cell membranes, Membrane; in short: as §4
[15] = target: GABA-A receptor; anion channel; assay: In vitro inhibition of [35S]TBPS binding to Gamma-aminobutyric acid A receptor in rat brain cortical membranes in the presence of 5 uM GABA (high affinity); format: cell membranes, Membrane; in short: as §4
Rattus norvegicus [16] = species on record: Rattus norvegicus; assay: as §2; format: functional; in short: as §4; remark: listed apart in the source
[17] = target: GABA-A receptor; anion channel; assay: as §5; format: cell membranes, Membrane; in short: as §1; remark: listed apart in the source
[18] = target: T2, Gamma-aminobutyric acid receptor subunit gamma-1; assay: In vitro for inhibition of [35S]TBPS binding in rat brain cortical membranes in the presence of 5 uM GABA in two-component inhibition curve; format: functional, cell membranes, Membrane; in short: as §1
Rattus norvegicus [19] = species on record: Rattus norvegicus; assay: as §3; format: functional; in short: as §1; remark: listed apart in the source
[20] = The slope value for efficacy and response
In short: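 Oocytes expressing α1β2γ2L GABAA receptors under two-electrode voltage clamp in frog Ringer's pH 7.4. GABA or steroid concentration-response data fitted to a four-parameter logistic equation to derive slope. Mean ± SEM.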

| Compound | IC50 [1] [nM] | PTZ protection (Mus musculus [2]) [%] | Imax (Rattus norvegicus [3]) [%] | Imax (Rattus norvegicus [4]) [%] | EC50 [5] [nM] | Efficacy [6] | Slope [7] | IC50 [8] [nM] | IC50 [9] [nM] | ED50 (Mus musculus [10]) [mg/kg] | ED50 (Mus musculus [11]) [mg/kg] | Imax (Rattus norvegicus [12]) [%] | TD50 [13] [mg/kg] | IC50 [14] [nM] | IC50 [15] [nM] | Imax (Rattus norvegicus [16]) [%] | IC50 [17] [nM] | IC50 [18] [nM] | Imax (Rattus norvegicus [19]) [%] | Slope [20] |
| --- | --- | --- | --- | --- | --- | --- | --- | --- | --- | --- | --- | --- | --- | --- | --- | --- | --- | --- | --- | --- |
| CC(=O)[C@H]1CC[C@H]2[C@@H]3CC[C@@H]4C[C@@](O)(C#Cc5ccccc5O)CC[C@]4(C)[C@H]3CC[C@]12C | 82 | 0 | 30 | 57 | 340 | 0.51 | 1.6 | 5100 | – | – | – | – | – | – | – | – | – | – | – | – |
| CC(=O)c1ccc(C#C[C@@]2(O)CC[C@@]3(C)[C@H](CC[C@@H]4[C@@H]3CC[C@]3(C)[C@@H](C(C)=O)CC[C@@H]43)C2)cc1 | – | 75 | – | – | 6.6 | 0.94 | 1.2 | – | 10 | 7.4 | 8.2 | 106 | 10 | – | – | – | – | – | – | – |
| CC(=O)[C@H]1CC[C@H]2[C@@H]3CC[C@@H]4C[C@@](O)(C#Cc5ccc(N)cc5)CC[C@]4(C)[C@H]3CC[C@]12C | – | 13 | 17 | – | > 1000 | – | – | – | – | – | – | – | – | 11800 | 96 | 84 | – | – | – | – |
| CC(=O)c1ccc(C#C[C@@]2(O)CC[C@H]3[C@H](CC[C@@H]4[C@@H]3CC[C@]3(C)[C@@H](C(C)=O)CC[C@@H]43)C2)cc1 | – | 100 | – | – | 8.2 | 0.91 | 1.4 | – | – | 9.2 | 2.8 | 97 | 13.2 | – | – | – | – | – | – | – |
| CC(=O)c1cccc(C#C[C@@]2(O)CC[C@@]3(C)[C@H](CC[C@@H]4[C@@H]3CC[C@]3(C)[C@@H](C(C)=O)CC[C@@H]43)C2)c1 | – | 0 | 34 | 65 | – | – | – | – | – | – | – | – | – | 1500 | 45 | – | – | – | – | – |
| CC(=O)[C@H]1CC[C@H]2[C@@H]3CC[C@@H]4C[C@@](O)(C#Cc5ccc(N(C)C)cc5)CC[C@]4(C)[C@H]3CC[C@]12C | – | 50 | – | – | 18 | 0.76 | 1.1 | – | 40 | – | – | 78 | – | – | – | – | – | – | – | – |
| CC(=O)[C@H]1CC[C@H]2[C@@H]3CC[C@@H]4C[C@@](O)(C#Cc5ccc(C=O)cc5)CC[C@]4(C)[C@H]3CC[C@]12C | 67 | 0 | 44 | 54 | 31 | 0.88 | – | – | – | – | – | – | – | – | – | – | 1600 | 1600 | 54 | 1.3 |
